Inconclusive results are not listed.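 Rule for the calls, unless noted: active = inhibition over a set limit, the all-compound mean plus 3 SD, in both replicate runs; inconclusive = over that limit in just one replicate run; inactive = at or under that limit in both runs.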
Legend:
[1] = S. cerevisiae growth inhibition in permissive medium (OD615), pilot counter-assay for S. cerevisiae lifespan shortening project, permissive growth control (AID 705;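 active = growth inhibition above 25% in both replicates, a cutoff set 3 SD above the mean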); settings: OD615, 24 h, at 10 µM, stronger effect = higher value
Outline: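 Material: engineered DeaD yeast; Compound: one dose 10 µM, DMSO 0.25% final; Detection: absorbance (optical density) at 615 nm; Buffer or medium: permissive raffinose/galactose medium; Timing: 24 h exposure, 30 °C.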

[2] = S. cerevisiae growth inhibition in restrictive medium, OD615, pilot screen, restrictive growth control, yeast lifespan reduction project (AID 706;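 active = growth inhibition above a set limit, 3 SD over mean compound inhibition, in both replicates, cut at about 43% in these data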;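 note: modified DeaD lifespan yeast strain shifted to restrictive glucose medium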); settings: OD615, 48 h, at 10 µM, stronger effect = higher value
Outline: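 Buffer or medium: restrictive glucose medium (CSMM-D); test system: modified S. cerevisiae; doses: single dose of 10 µM compound final, 0.25% DMSO; schedule: 48 h compound exposure at 30 °C; detection: absorbance (optical density) measured at 615 nm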

[3] = doxorubicin toxicity protection in MRP-1 cells – H69AR cells, CellTiter-Glo, duplicate, MRP-1 activator project, pilot screen (AID 807;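 active = viability increase at or above a cutoff of the median across tested compounds plus 3 SD, cut at about 8.5% in these data, passing the limit was not always enough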;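 note: compound pretreatment 18-22 h then 72 h combined with doxorubicin; 0% = doxorubicin alone and 100% = vehicle without doxorubicin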); settings: H69AR viability with doxorubicin, CellTiter-Glo luminescence; at 10 µM; stronger effect = higher value
[4] = viability of HCT116 without oncogenic beta-catenin – human colon tumor cells, pilot screen (AID 823;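 active = cell viability at or below a set limit in both duplicate runs, the limit being the all-compound median minus 4 SD, cut at about 23% in these data, passing the limit was not always enough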;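 note: 0% = wells killed by 20 µM Hyamine and 100% = untreated DMSO cell wells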); settings: HCT116 beta-catenin knockout viability, CellTiter-Glo, 60 h; at 10 µM; stronger effect = lower value
[5] = viability of PTEN-null HCT116 cells – cell-based, HCT116 clonal line, CellTiter-Glo, pilot screen (AID 824;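 active = viability at or below 27.92% in each of two runs, the all-compound median minus 4 SD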;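 note: 0% = 20 µM Hyamine control and 100% = vehicle cell control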); settings: HCT116 PTEN-deleted viability, 60 h, at 10 µM, stronger effect = lower value
[6] = RAM pathway blockade in budding yeast – dse1pr::URA3 reporter, 5-FOA selection, pilot screen (AID 869);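 note: 0% = DMSO wells with no growth and 100% = 10 µM 1-NA-PP1 with full growth; RAM network block rescues cells from 5-FOA so hits raise OD615 growth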; settings: S. cerevisiae dse1pr::URA3 5-FOA growth, OD615, 2 d; at 10 µM; stronger effect = higher value; strain carries analog-sensitive mutant Cbk1 kinase
[7] = RAM signaling pathway blockade in yeast – S. cerevisiae, Pdr1DBD-CYC8 efflux-inhibited sensitized strain, primary screen (AID 1298;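 active = RAM network inhibition above 8.4% in each of two replicates, 3 SD over the compound average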;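 note: 0% = DMSO untreated cells without growth and 100% = 10 µM 1-NA-PP1 full growth; higher means more yeast growth rescued from 5-FOA killing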); settings: S. cerevisiae cbk1-as DSE1-URA3 strain, 5-FOA growth OD615, 2 d; at 50 µM; stronger effect = higher value

CCOC1CCCCC1NS(=O)(=O)c1ccc(Cl)cc1 (stereo unspecified)
inactive: growth inhibition [1] -3.5% | growth inhibition [2] 1.71% | viability increase [3] -3.23% | viability [4] 99.3% | viability [5] 91.7% | inhibition [6] 1.5% | RAM network inhibition [7] 2.71%

Nc1nonc1/C(=N/O)N1CCN(CCO)CC1
inactive: growth inhibition [1] 1.46% | growth inhibition [2] -1.22% | viability increase [3] 0% | viability [4] 104% | viability [5] 100% | inhibition [6] 1.46% | RAM network inhibition [7] 0.95%

Nc1c(NCc2ccccc2F)c(=O)[nH]c(=O)n1Cc1ccccc1
inactive: growth inhibition [1] 0.38% | growth inhibition [2] -8.14% | viability increase [3] -1.53% | viability [4] 106% | viability [5] 100% | inhibition [6] 0.67% | RAM network inhibition [7] 1%

Cc1nc(CNS(=O)(=O)c2ccc3c(c2)CCCC3)cs1
inactive: growth inhibition [1] -5.81% | growth inhibition [2] -2.64% | viability increase [3] -1.72% | viability [4] 96.7% | viability [5] 73.8% | inhibition [6] 1.51% | RAM network inhibition [7] 0.22%

c1nc(N2CCCCC2)c2[nH]cnc2n1
inactive: growth inhibition [1] -2.33% | growth inhibition [2] -9.23% | viability increase [3] -5.39% | viability [4] 113% | viability [5] 102% | inhibition [6] 1.4% | RAM network inhibition [7] 2.24%

CCOc1cc2[nH]c(=O)n(Cc3ccc(C(=O)NCCOC)cc3)c(=O)c2cc1OCC
inactive: growth inhibition [1] -16.2% | growth inhibition [2] -6.54% | viability increase [3] -1.54% | viability [4] 97.8% | viability [5] 95.2% | inhibition [6] 0.03% | RAM network inhibition [7] 6.22%

CCc1nnc(NC(=O)CSc2nc3c(c(=O)n2CC)SC(C)C3)s1 (stereo unspecified)
inactive: growth inhibition [1] 3.12% | growth inhibition [2] -4.29% | viability increase [3] -0.18% | viability [4] 99.2% | viability [5] 93.1% | inhibition [6] 3.99% | RAM network inhibition [7] 6.11%

CCOC(=O)c1[nH]c(=O)[nH]c1CSc1nc(C)cc(C)n1
inactive: growth inhibition [1] -4.23% | growth inhibition [2] 7.25% | viability increase [3] -3.65% | viability [4] 102% | viability [5] 96.9% | inhibition [6] 0.985% | RAM network inhibition [7] 5.37%

COc1ccccc1CC1(C)NC(=O)N(CC(=O)N2CC(C)OC(C)C2)C1=O (stereo unspecified)
inactive: growth inhibition [1] -25.5% | growth inhibition [2] -15% | viability increase [3] -0.71% | viability [4] 95.5% | viability [5] 97.9% | inhibition [6] 1.68% | RAM network inhibition [7] 1.34%

N#CC1=C2SCN(c3ccc(F)cc3)CN2C(=O)CC1c1cccc(F)c1 (stereo unspecified)
inactive: growth inhibition [1] 4.17% | growth inhibition [2] 7.57% | viability increase [3] -2.71% | viability [4] 104% | viability [5] 96.7% | inhibition [6] 1.06% | RAM network inhibition [7] 7.08%

CCOC(=O)c1cc(-c2ccc(C)cc2)n(CC(=O)NCc2ccco2)c1C
inactive: growth inhibition [1] 12.1% | growth inhibition [2] -7.09% | viability increase [3] -5.81% | viability [4] 74.6% | viability [5] 77.5% | inhibition [6] 3.1% | RAM network inhibition [7] 5.82%

Cc1ccsc1C1NC(=O)c2c(sc3c2CCN(C)C3)N1 (stereo unspecified)
inactive: growth inhibition [1] -1.86% | growth inhibition [2] 1.39% | viability increase [3] -1.41% | viability [4] 97.5% | viability [5] 98.6% | inhibition [6] 1.37% | RAM network inhibition [7] -0.83%

O=C(CSc1nnc2scc(-c3ccccc3)n12)c1ccc2c(c1)OCCO2
inactive: growth inhibition [1] 1.86% | growth inhibition [2] 0.4% | viability increase [3] -2.27% | viability [4] 99.5% | viability [5] 93.1% | inhibition [6] 3.66% | RAM network inhibition [7] 7.73%

COc1ccccc1N(CC(N)=O)S(=O)(=O)c1ccc(C)cc1
inactive: growth inhibition [1] 0.675% | growth inhibition [2] -2.73% | viability increase [3] -1.48% | viability [4] 98.2% | viability [5] 98% | inhibition [6] 0.21% | RAM network inhibition [7] 3.22%

Cc1ccc(C(=O)NCCCC(=O)O)o1
inactive: growth inhibition [1] -6.95% | growth inhibition [2] -1.79% | viability increase [3] -2.22% | viability [4] 97.4% | viability [5] 96.9% | inhibition [6] 0.1% | RAM network inhibition [7] 5.07%

CCOC(=O)c1ccc(NS(=O)(=O)c2cc(-c3nnnn3CC)ccc2OC)cc1
inactive: growth inhibition [1] -0.78% | growth inhibition [2] -5.39% | viability increase [3] -2.01% | viability [4] 92.5% | viability [5] 90.2% | inhibition [6] 1.56% | RAM network inhibition [7] 6.36%

Cn1c(=NC(=O)C2CC2)sc2cccc(F)c21
inactive: growth inhibition [1] -10.3% | growth inhibition [2] 8.25% | viability increase [3] -4.82% | viability [4] 88.3% | viability [5] 89% | inhibition [6] 0.96% | RAM network inhibition [7] 6.98%

Cc1cccc(N2CCN(C(=O)C3CCN(S(=O)(=O)c4cccc5cccnc45)CC3)CC2C)c1 (stereo unspecified)
inactive: growth inhibition [1] -1.53% | growth inhibition [2] -4.12% | viability increase [3] -1.38% | viability [4] 69.9% | viability [5] 67.1% | inhibition [6] 2.65% | RAM network inhibition [7] 1.04%

Cc1ccc(NC(=O)CN(c2cc(C)cc(C)c2)S(=O)(=O)c2c(C)noc2C)nc1
inactive: growth inhibition [1] -8.61% | growth inhibition [2] -7.12% | viability increase [3] -3.03% | viability [4] 69.4% | viability [5] 70.6% | inhibition [6] 0.895% | RAM network inhibition [7] 7.84%

CCOCCCNC(=O)C(NC(=O)CC1NC(=O)NC1=O)c1ccc(Cl)cc1 (stereo unspecified)
inactive: growth inhibition [1] -4.46% | growth inhibition [2] 1.68% | viability increase [3] 0.89% | viability [4] 107% | viability [5] 96.1% | inhibition [6] 2.61% | RAM network inhibition [7] 1.81%

CCCc1cc(C(=O)NCc2cccs2)no1
inactive: growth inhibition [1] -11.4% | growth inhibition [2] 21.3% | viability increase [3] -3.29% | viability [4] 101% | viability [5] 94.1% | inhibition [6] 1.34% | RAM network inhibition [7] 0.74%

COc1ccc(O)c(C(=O)c2cnn(C(=O)c3cc(C)oc3C)c2)c1
inactive: growth inhibition [1] -9.76% | growth inhibition [2] -11.3% | viability increase [3] -1.89% | viability [4] 97.2% | viability [5] 88.7% | inhibition [6] 2.02% | RAM network inhibition [7] 1.5%

CCN1C(=O)c2ccc(-c3nc4ccccc4c(=O)o3)cc2C1=O
inactive: growth inhibition [1] -8.45% | growth inhibition [2] -0.43% | viability increase [3] -0.05% | viability [4] 99% | viability [5] 94.7% | inhibition [6] 1.71% | RAM network inhibition [7] 3.16%

CCn1c(-c2ccccc2O)n[nH]c1=S
inactive: growth inhibition [1] 1.96% | growth inhibition [2] 25.6% | viability increase [3] -0.52% | viability [4] 93.7% | viability [5] 95.4% | inhibition [6] -0.54% | RAM network inhibition [7] 0.81%

CC1=C(C#N)C2C(/C1=N/O)C2(C)C (stereo unspecified)
inactive: growth inhibition [1] -4.15% | growth inhibition [2] -6.87% | viability increase [3] -1.76% | viability [4] 95% | viability [5] 85.3% | inhibition [6] 0.79% | RAM network inhibition [7] 1.21%

CC(=O)c1cccc(NC(=O)C2CCCN2S(=O)(=O)c2cccc3cccnc23)c1 (stereo unspecified)
inactive: growth inhibition [1] -1.04% | growth inhibition [2] 3.5% | viability increase [3] -5.23% | viability [4] 74.4% | viability [5] 82.7% | inhibition [6] 1.09% | RAM network inhibition [7] 6.23%

Cc1sc2nc(NCCO)[nH]c(=O)c2c1C
inactive: growth inhibition [1] -15.5% | growth inhibition [2] -23.2% | viability increase [3] -2.72% | viability [4] 107% | viability [5] 97.2% | inhibition [6] 0.885% | RAM network inhibition [7] -1.79%

COc1cccc2c1N1C(=O)c3c(C(=O)O)cccc3C1CC2(C)C (stereo unspecified)
inactive: growth inhibition [1] -15.2% | growth inhibition [2] -18.1% | viability increase [3] -2.18% | viability [4] 108% | viability [5] 98.9% | inhibition [6] 4.54% | RAM network inhibition [7] 2.74%

COC(=O)C1=C(C)N(C)C(C)=C(C(=O)OC)C1c1cccc(Br)c1
inactive: growth inhibition [1] -16.7% | growth inhibition [2] 0.915% | viability increase [3] 0.06% | viability [4] 72% | viability [5] 67.4% | inhibition [6] 0.57% | RAM network inhibition [7] 9.03%

CC1CCc2nn(CC(=O)NCc3ccco3)cc2C1 (stereo unspecified)
inactive: growth inhibition [1] 8.89% | growth inhibition [2] 2.02% | viability increase [3] -3.13% | viability [4] 92.7% | viability [5] 88.2% | inhibition [6] 2.08% | RAM network inhibition [7] 5.3%

CCOC(=O)c1ccc(NC(=O)NCCN2CCCCC2)cc1
inactive: growth inhibition [1] -0.03% | growth inhibition [2] -4.93% | viability increase [3] -0.32% | viability [4] 105% | viability [5] 100% | inhibition [6] 1.49% | RAM network inhibition [7] 3.62%

O=C(O)CN1C(=O)COc2cc(S(=O)(=O)N3CCCC3)ccc21
inactive: growth inhibition [1] 4.97% | growth inhibition [2] -0.475% | viability increase [3] 0.05% | viability [4] 94.8% | viability [5] 102% | inhibition [6] 0% | RAM network inhibition [7] 2.14%

CN1CCN(c2ccccc2NC(=O)Cc2cn(C)c3ccccc23)CC1
inactive: growth inhibition [1] 3.05% | growth inhibition [2] -4.69% | viability increase [3] -2.96% | viability [4] 92.8% | viability [5] 93.7% | inhibition [6] -0.845% | RAM network inhibition [7] 2.59%
